Here are results for one molecule from paper PMC4832308 (Cancer, 2015).

Data set [1] in a line: plasma pharmacokinetics in patients. It counts as in vivo, human.
The nature of data set [2]: urine pharmacokinetics in patients. Conditions: human, in vivo.
Data set [3] has as its system pS6RP. The experiment in a line: blood biomarker analysis by flow cytometry and PK/PD modeling. It counts as in vivo, human. Conditions: for EC50: Homo sapiens, read-out: EC50 for pS6RP inhibition. The gist of the method: (§1)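 Sodium-heparin patient whole blood, taken predose and 1.5–5 h postdose: 1 h at 37°C, 15-min anti-IgD plus LPS stimulation, lyse/fix, methanol overnight at −80°C, then CD3/CD14/CD20 and phospho-staining and flow cytometry. Bead-calibrated MFI reported as ERF. Baseline-relative change vs plasma drug (chiral LC-MS) was fitted by a direct inhibitory NONMEM model for EC50: p4EBP1 in T cells, pS6RP in B cells and monocytes.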
For orientation: A flow cytometer gives signals particle by particle.

Data set [4] concerns p4EBP1. The data set is described as above. It counts as in vivo, human. The gist of the method:
as §1

The subject of data set [5] is pAKT. The experiment in a line: blood biomarker analysis by flow cytometry and PK/PD modeling. It counts as in vivo, human. Conditions: for EC50: Homo sapiens, read-out: EC50 for pAKT inhibition.
The test system of data set [6] is pAKT. Kind of data set: immuno‐histochemical staining of tumor biopsies. It counts as in vivo, human. Conditions: pre‐ vs on‐treatment (days 15‐22), HCC and salivary gland tumor, 30‐mg/d cohort. A digest of the protocol: (§2)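 Optional pretreatment and on-treatment (days 15–22) tumor biopsies from 2 patients in the 30-mg/d cohort (HCC and salivary gland tumor). Paraffin-embedded sections were immunostained per antibody (pS6RP, p4EBP1, pAKT, Ki-67) or TUNEL-labelled, then scored by quantitative image analysis.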

Data set [7] has as its system p4EBP1. The experiment in a line: immuno‐histochemical staining of tumor biopsies. Conditions: HCC sample after treatment initiation. It counts as in vivo, human. A digest of the protocol:
as §2

Data set [8] has as its system non‐Hodgkin lymphoma cell lines. The following applies: cited from earlier work.
Data set [9] concerns PC3 prostate cancer. The following applies: cited from earlier work.
Where [10] appears, read: 30‐, 45‐, and 60‐mg dose levels, 3 hours on treatment.

The structures appear in SMILES notation. Converted amounts (≈) assume the structure as drawn. Like-named read-outs stand apart in the source and are kept apart here.

As usually defined, the half-life is the time needed for the level to fall by half in the phase considered. A low value points to rapid decline. In general, EC50 refers to the midpoint of the concentration-response curve.

With `CO[C@H]1CC[C@H](N2C(=O)CNc3ncc(-c4ccc(C(C)(C)O)nc4)nc32)CC1` [CC‐223], the “dose dependence of Cmax and AUC from time 0 to infinity” value in data set [1] (30‐ to 60‐mg dose range, single or multiple doses) is on record as “dose‐proportional”. In [1] (human, plasma, oral), this molecule registered a half-life of 4.86 to 5.64 h. Moreover, in data set [1] (multiple dosing), the “ratio of AUC0‐24 between day 15 and day 1” value is at most 22%. Also, in data set [2], the “fraction excreted unchanged in urine” value is listed as below 0.2%. Also, in data set [2], the renal clearance entry is given as “negligible”. Further, the “pS6RP inhibition in blood cells” value in data set [3] (setting [10]) is above 70%. For the same molecule, the EC50 came to 0.0203 µg/mL (≈ 0.0511 µM) in data set [3] (B-cell); 0.174 µg/mL (≈ 0.438 µM) in [3] (Monocyte); 0.113 µg/mL (≈ 0.284 µM) in data set [4] (Homo sapiens, T-cell, read-out: EC50 for p4EBP1 inhibition); 0.0504 µg/mL (≈ 0.127 µM) in data set [5] (B-cell); 0.085 µg/mL (≈ 0.214 µM) in data set [5] (Monocyte). In addition, the “p4EBP1 inhibition in blood cells” value in data set [4] (setting [10]) is listed as above 40%. Besides, the “pAKT inhibition in blood cells” value in data set [5] (setting [10]) was above 48%. For the same molecule, the “pAKT staining in tumor biopsies” value in [6] was “Significant inhibition”. Besides, the “p4EBP1 in tumor biopsy” value in data set [7] was “inhibition”. The “activity against non‐Hodgkin lymphoma cell lines” value in [8] was “active”. Also, the “single‐agent activity in xenograft model” value in data set [9] was “single‐agent activity”.
